Measurements from ChEMBL document CHEMBL3414481, “Discovery of highly selective brain-penetrant vasopressin 1a antagonists for the potential treatment of autism via a chemogenomic and scaffold hopping approach” (J Med Chem, 2015).
Values after ≈ are worked out from the molar mass of the structure shown.

Assays:
Vasopressin V1a receptor [1] = biological target: T1, Vasopressin V1a receptor (Homo sapiens, UniProt P37288); assay: Displacement of [3H]-vasopressin from human vasopressin 1a receptor expressed in HEK293 cell membranes after 1 hr by scintillation proximity assay
Procedure, shortened: (§1)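 Radioligand competition binding; affinity reported as Ki.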
Target sequence in this assay (P37288 whole entry): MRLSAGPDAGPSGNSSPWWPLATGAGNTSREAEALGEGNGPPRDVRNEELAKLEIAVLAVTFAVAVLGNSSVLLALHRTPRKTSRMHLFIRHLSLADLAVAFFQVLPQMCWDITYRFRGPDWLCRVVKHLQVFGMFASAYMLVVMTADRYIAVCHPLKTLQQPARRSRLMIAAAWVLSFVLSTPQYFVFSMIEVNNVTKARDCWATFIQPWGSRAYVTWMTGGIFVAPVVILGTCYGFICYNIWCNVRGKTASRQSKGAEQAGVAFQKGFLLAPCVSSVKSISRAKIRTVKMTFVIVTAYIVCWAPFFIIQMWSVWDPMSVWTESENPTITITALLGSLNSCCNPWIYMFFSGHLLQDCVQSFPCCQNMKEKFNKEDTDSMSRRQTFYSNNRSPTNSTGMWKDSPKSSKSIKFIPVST

Vasopressin V1a receptor [2] = biological target: T1, Vasopressin V1a receptor; assay: Antagonist activity at human vasopressin 1a receptor expressed in CHO cells assessed as inhibition of vasopressin-induced calcium flux preincubated for 20 mins followed by vasopressin induction measured for 5 mins by FLIPR assay; assay type: functional, cell-based
Procedure, shortened: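 Functional antagonist calcium-flux read-out; value reported as apparent affinity (Kb).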
Target sequence in this assay (P37288 whole entry, looked up): as the sequence (P37288 whole entry) above

Vasopressin V1a receptor [3] = biological target: Vasopressin V1a receptor (Mus musculus, UniProt Q62463); assay: Displacement of [3H]-vasopressin from mouse vasopressin 1a receptor expressed in HEK293 cell membranes after 1 hr by scintillation proximity assay; procedure, shortened: as §1
Vasopressin V2 receptor = Vasopressin V2 receptor (Homo sapiens, UniProt P30518); assay: Displacement of [3H]-vasopressin from human vasopressin V2 receptor expressed in HEK293 cell membranes after 1 hr by scintillation proximity assay
Oxytocin receptor = biological target: T2, Oxytocin receptor (Homo sapiens, UniProt P30559); assay: Displacement of [3H]-oxytocin from human oxytocin receptor expressed in HEK cell membranes after 1 hr by scintillation proximity assay; parameters: species or system HEK293
T2 sequence (P30559 whole entry): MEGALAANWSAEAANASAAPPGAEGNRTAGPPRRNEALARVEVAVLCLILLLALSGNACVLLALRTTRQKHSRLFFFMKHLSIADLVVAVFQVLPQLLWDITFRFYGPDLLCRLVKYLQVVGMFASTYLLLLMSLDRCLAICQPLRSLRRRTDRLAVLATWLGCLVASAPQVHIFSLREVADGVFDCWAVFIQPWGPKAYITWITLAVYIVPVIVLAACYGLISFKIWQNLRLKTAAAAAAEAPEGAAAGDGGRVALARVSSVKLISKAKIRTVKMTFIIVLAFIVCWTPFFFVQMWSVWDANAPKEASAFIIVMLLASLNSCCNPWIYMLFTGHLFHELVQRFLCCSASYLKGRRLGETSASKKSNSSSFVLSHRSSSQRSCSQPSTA

Homo sapiens [4] = organism: Homo sapiens; assay: Selectivity ratio of Ki for human vasopressin V2 receptor to Ki for human vasopressin 1a receptor
Procedure, shortened: (§2)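 Ratio of the Ki at hV2 or hOTR to the hV1a Ki. Each Ki came from a radioligand competition binding assay.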

Homo sapiens [5] = organism: Homo sapiens; assay: Selectivity ratio of Ki for human oxytocin receptor to Ki for human vasopressin 1a receptor; procedure, shortened: as §2
[6] = Solubility of the compound in phosphate buffer at pH 6.5 incubated for 1 hr with stirring followed by 2 hrs of shaking by Lysa assay; assay type: physicochemical
[7] = Activity at human P-gp assessed as drug transport; assay type: ADME
[8] = Octanol-buffer partition co-efficient, log D of the compound after 24 hrs by high-throughput shake-flask method; assay type: physicochemical
[9] = Ratio of drug level in brain to plasma in mouse at 10 mg/kg, po; assay type: ADME, organism-based; parameters: dose 10 mg/kg, route oral; settings: read-out: BPR
[10] = Volume of distribution at steady state in mouse at 2 mg/kg, iv; assay type: ADME, organism-based; parameters: dose 2 mg/kg, route intravenous; settings: in vivo, read-out: Vdss
[11] = Clearance in mouse at 2 mg/kg, iv; assay type: ADME, organism-based; parameters: dose 2 mg/kg, route intravenous; settings: in vivo
Mus musculus [12] = assay: Inhibition of arginine vasopressin-induced scratching in icv dosed NMRI mouse administered 5 mins prior to arginine vasopressin challenge measured for 5 mins; assay type: functional, organism-based
Procedure, shortened: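 Mice received the compound i.c.v. at three doses or vehicle before centrally given AVP. AVP-induced scratching was scored and expressed as % of maximal response.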

Vasopressin V1b receptor = biological target: T3, Vasopressin V1b receptor (Homo sapiens, UniProt P47901); assay: Displacement of [3H]-vasopressin from human vasopressin 1b receptor after 1 hr by scintillation proximity assay
T3 sequence (P47901 whole entry): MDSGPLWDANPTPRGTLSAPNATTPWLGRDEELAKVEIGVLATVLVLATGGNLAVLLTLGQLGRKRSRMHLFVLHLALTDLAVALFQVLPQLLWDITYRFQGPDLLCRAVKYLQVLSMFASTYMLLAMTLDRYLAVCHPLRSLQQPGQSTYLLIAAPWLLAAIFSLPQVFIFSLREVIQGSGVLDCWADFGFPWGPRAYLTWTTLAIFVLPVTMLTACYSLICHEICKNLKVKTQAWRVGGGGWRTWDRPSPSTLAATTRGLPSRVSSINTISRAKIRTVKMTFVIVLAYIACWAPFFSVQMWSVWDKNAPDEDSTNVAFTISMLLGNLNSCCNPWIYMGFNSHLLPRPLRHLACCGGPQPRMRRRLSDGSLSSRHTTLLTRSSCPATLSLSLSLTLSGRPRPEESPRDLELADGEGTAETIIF

Mus musculus [13] = assay: Inhibition of arginine vasopressin-induced scratching in ip dosed NMRI mouse administered 30 mins prior to arginine vasopressin challenge measured for 5 mins; assay type: functional, organism-based
Procedure, shortened: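 Mice received the compound i.p. at 0.3, 1, 3, 10 or 30 mg/kg or vehicle before centrally given AVP. AVP-induced scratching was scored and expressed as % of maximal response.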

Vasopressin V1a receptor (Mus musculus, UniProt Q62463), sequence (Q62463 whole entry): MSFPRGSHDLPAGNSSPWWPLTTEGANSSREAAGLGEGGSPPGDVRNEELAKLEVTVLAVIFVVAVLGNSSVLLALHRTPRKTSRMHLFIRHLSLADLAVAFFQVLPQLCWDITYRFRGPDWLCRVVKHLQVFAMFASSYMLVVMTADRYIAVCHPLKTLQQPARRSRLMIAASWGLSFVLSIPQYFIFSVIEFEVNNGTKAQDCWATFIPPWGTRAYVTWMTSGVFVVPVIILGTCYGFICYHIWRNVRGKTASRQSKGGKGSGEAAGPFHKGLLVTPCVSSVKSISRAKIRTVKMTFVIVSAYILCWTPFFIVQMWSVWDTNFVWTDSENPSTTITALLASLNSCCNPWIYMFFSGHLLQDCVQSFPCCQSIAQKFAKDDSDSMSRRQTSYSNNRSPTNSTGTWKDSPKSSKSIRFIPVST
Vasopressin V2 receptor, sequence (P30518 whole entry): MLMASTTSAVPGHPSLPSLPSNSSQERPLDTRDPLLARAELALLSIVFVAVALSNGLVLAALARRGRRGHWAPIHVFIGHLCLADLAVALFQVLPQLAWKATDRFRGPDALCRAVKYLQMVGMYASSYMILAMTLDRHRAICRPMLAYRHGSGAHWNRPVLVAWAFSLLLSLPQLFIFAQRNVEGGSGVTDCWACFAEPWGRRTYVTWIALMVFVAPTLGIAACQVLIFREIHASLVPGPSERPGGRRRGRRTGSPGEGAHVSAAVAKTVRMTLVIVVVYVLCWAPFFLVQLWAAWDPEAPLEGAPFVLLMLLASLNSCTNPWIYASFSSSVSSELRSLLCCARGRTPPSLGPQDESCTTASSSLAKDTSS

Compound	Ki (Vasopressin V1a receptor [1]; read-out: Ki)	Kb (Vasopressin V1a receptor [2])	Ki (Vasopressin V1a receptor [3]; read-out: Ki)	solubility at 3 h [6]	also measured
O=C(c1c[nH]c2cc(Cl)ccc12)N1CCC2(CC1)COc1ccccc12	16 nM	72 nM	–	–	Ki (Vasopressin V1a receptor [3]; hek293): Not Active
O=C(c1cn(C[C@@H]2CCCN2)c2cc(Cl)ccc12)N1CCC2(CC1)OCc1ccccc12	1.4 nM	1.4 nM	125 nM	108 µg/mL (≈ 240 µM)	Ratio Ki (Homo sapiens [4]): > 19300; Ratio Ki (Homo sapiens [5]): 1510; Activity [7]: Active; Kp [9]: 0.05; Vd [10]: 6.8 L/kg; clearance [11]: 32 mL/min/kg
CN1CCN(C(=O)Cn2cc(C(=O)N3CCC4(CC3)OCc3ccccc34)c3ccc(Cl)cc32)CC1	1 nM	0.2 nM	41 nM	193 µg/mL (≈ 381 µM)	Ratio Ki (Homo sapiens [4]): > 60000; Ratio Ki (Homo sapiens [5]): 9160; Kp [9]: 0.07; Vd [10]: 1.5 L/kg; clearance [11]: 39 mL/min/kg; inhibition (Mus musculus [12]): Dose-dependent effect
CN(C)CCn1cc(C(=O)N2CCC3(CC2)OCc2ccccc23)c2ccc(Cl)cc21 [RO-5028442]	–	2.6 nM	39 nM	205 µg/mL (≈ 468 µM)	Ratio Ki (Homo sapiens [4]): > 30000; Ratio Ki (Homo sapiens [5]): 9890; Activity [7]: Not Active; Kp [9]: 1.4; Vd [10]: 5.8 L/kg; clearance [11]: 91 mL/min/kg
O=C(c1c[nH]c2cc(Cl)ccc12)N1CCC2(CC1)c1ccccc1CS2(=O)=O	24 nM	11 nM	5890 nM	–	–
O=C(c1c[nH]c2cc(Cl)ccc12)N1CCC(n2c(=O)[nH]c3ccccc32)CC1	8 nM	14 nM	2390 nM	–	–
Cc1c(C(=O)N2CCC(O)(Cc3ccccc3)CC2)c2ccccc2n1Cc1ccccc1	295 nM	–	–	–	–
O=C(c1c[nH]c2cc(Cl)ccc12)N1CCC2(CC1)OCc1ncccc12	39 nM	7.8 nM	4820 nM	–	–
O=C(c1c[nH]c2cc(Cl)ccc12)N1CCC2(CC1)OCc1ccncc12	9 nM	4.2 nM	2980 nM	–	–
O=C1Nc2ccccc2C2(CCN(C(=O)c3c[nH]c4cc(Cl)ccc34)CC2)O1	–	38 nM	–	–	Ki (Vasopressin V1a receptor [3]; hek293): Not Active
COc1ccccc1C(=O)N1CCC(O)(Cc2ccccc2)CC1	–	–	–	–	Ki (Vasopressin V1a receptor [1]; hek293): Not Active
O=C(c1c[nH]c2cc(Cl)ccc12)N1CCC2(CC1)CNc1ccccc12	–	20 nM	5890 nM	–	–
CN1CCC[C@H]1Cn1cc(C(=O)N2CCC3(CC2)OCc2ccccc23)c2ccc(Cl)cc21	1 nM	0.5 nM	13 nM	140 µg/mL (≈ 302 µM)	Ratio Ki (Homo sapiens [4]): 6070; Ratio Ki (Homo sapiens [5]): 1980; Activity [7]: Not Active; Kp [9]: 2; Vd [10]: 2.6 L/kg; clearance [11]: 67 mL/min/kg
CN(C)C(=O)Cn1cc(C(=O)N2CCC3(CC2)OCc2ccccc23)c2ccc(Cl)cc21	–	0.1 nM	14 nM	56 µg/mL (≈ 124 µM)	Activity [7]: Active; Kp [9]: 0.05; Vd [10]: 1.2 L/kg; clearance [11]: 40 mL/min/kg
Cc1c(C(=O)N2CCC3(CC2)OCc2ccccc23)c2ccccc2n1Cc1ccccc1	2 nM	3.6 nM	210 nM	< 1 µg/mL	Ki (Vasopressin V2 receptor): 9310 nM; Ki (Oxytocin receptor; hek293): Not Active; logD at 24 h [8]: > 3
CN(C)CCNC(=O)Cn1cc(C(=O)N2CCC3(CC2)OCc2ccccc23)c2ccc(Cl)cc21	2 nM	0.7 nM	177 nM	> 650 µg/mL	Ratio Ki (Homo sapiens [4]): 11800; Ratio Ki (Homo sapiens [5]): 5690; Activity [7]: Active; Kp [9]: 0.1; Vd [10]: 4.9 L/kg; clearance [11]: 14 mL/min/kg; inhibition (Mus musculus [13]): Dose-dependent effect
O=C(c1c[nH]c2cc(Cl)ccc12)N1CCC(c2ccccc2)CC1	23 nM	43 nM	1490 nM	–	–
O=C(c1c[nH]c2cc(Cl)ccc12)N1CCN(c2ccccc2Cl)CC1	118 nM	193 nM	1970 nM	–	–
O=C(c1c[nH]c2cc(Cl)ccc12)N1CCC2(CC1)OCc1cccnc12	5 nM	1.8 nM	1020 nM	–	–

Now from value to compound, other results behind:

Ki (Vasopressin V1a receptor [1]; read-out: Ki)	Kb (Vasopressin V1a receptor [2])	Ki (Vasopressin V1a receptor [3]; read-out: Ki)	Compound	solubility at 3 h [6]	also measured
6620 nM	–	–	O=C(c1cccc2ccccc12)N1CCC(O)(Cc2ccccc2)CC1	–	–
4 nM	2.9 nM	1010 nM	O=C(c1c[nH]c2cc(Cl)ccc12)N1CCC2(CC1)OCc1ccccc12	4 µg/mL (≈ 10.9 µM)	Ki (Vasopressin V2 receptor): > 27000 nM; Ki (Oxytocin receptor; read-out: Ki): 7520 nM; Ratio Ki (Homo sapiens [4]): > 6750; Ratio Ki (Homo sapiens [5]): 1880; Activity [7]: Not Active; logD at 24 h [8]: 3.7
4990 nM	–	–	Cc1c(C(=O)N2CCC(O)(Cc3ccccc3)CC2)c2ccccc2n1S(=O)(=O)c1ccccc1	–	–
2830 nM	–	–	CCOc1ccc2ccccc2c1C(=O)N1CCC(O)(Cc2ccccc2)CC1	–	Ki (Vasopressin V1b receptor; read-out: Ki): 12000 nM
5 nM	5 nM	–	O=C1OC2(CCN(C(=O)c3c[nH]c4cc(Cl)ccc34)CC2)c2ccccc21	–	Ki (Vasopressin V1a receptor [3]; hek293): Not Active
32 nM	–	6620 nM	O=C(c1c[nH]c2ccccc12)N1CCC2(CC1)OCc1ccccc12	17 µg/mL (≈ 51.1 µM)	logD at 24 h [8]: > 3
4 nM	3.3 nM	11 nM	CN1CCC(n2cc(C(=O)N3CCC4(CC3)OCc3ccccc34)c3ccc(Cl)cc32)CC1	12 µg/mL (≈ 25.9 µM)	Ratio Ki (Homo sapiens [4]): > 6750; Ratio Ki (Homo sapiens [5]): 1200; Activity [7]: Not Active; Kp [9]: 1; Vd [10]: 7.2 L/kg; clearance [11]: 52 mL/min/kg
3900 nM	–	–	Cc1c(C(=O)N2CCC(O)(Cc3ccccc3)CC2)c2ccccc2n1C(=O)c1ccccc1	–	–
81 nM	–	–	CCOc1ccc2ccccc2c1C(=O)N1CCC2(CC1)OCc1ccccc12	–	Ki (Vasopressin V1b receptor): Not Active
